Measurements as given in ChEMBL document CHEMBL3259769, “Symmetric adamantyl-diureas as soluble epoxide hydrolase inhibitors” (Bioorg Med Chem Lett, 2014).
Values after ≈ are worked out from the molar mass of the structure shown.

Experiments:
[1] = target: T1, Bifunctional epoxide hydrolase 2 (Homo sapiens, UniProt P34913); test: Displacement of ACPU from recombinant human soluble epoxide hydrolase after 1.5 hrs by FRET assay
T1 sequence (P34913 whole entry): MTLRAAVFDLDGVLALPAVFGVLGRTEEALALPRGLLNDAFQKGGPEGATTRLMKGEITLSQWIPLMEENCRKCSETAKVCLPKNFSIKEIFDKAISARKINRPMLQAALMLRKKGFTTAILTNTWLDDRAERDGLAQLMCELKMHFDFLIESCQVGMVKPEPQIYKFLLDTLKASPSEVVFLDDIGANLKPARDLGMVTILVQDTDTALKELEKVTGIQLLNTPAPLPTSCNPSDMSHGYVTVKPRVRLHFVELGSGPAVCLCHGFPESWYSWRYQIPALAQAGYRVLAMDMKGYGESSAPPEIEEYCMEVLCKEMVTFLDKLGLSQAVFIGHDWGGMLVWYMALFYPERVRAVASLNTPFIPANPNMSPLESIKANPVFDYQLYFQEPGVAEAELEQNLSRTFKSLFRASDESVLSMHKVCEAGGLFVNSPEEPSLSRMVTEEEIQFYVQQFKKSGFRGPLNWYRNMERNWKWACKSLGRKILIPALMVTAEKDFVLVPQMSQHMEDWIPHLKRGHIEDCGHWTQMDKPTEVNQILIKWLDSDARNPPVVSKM
Procedure, shortened: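 Human sEH was preincubated with an equimolar amount of the fluorescent reporter ACPU for 2 h at rt. The complex (20 nM) was used in 100 mM sodium phosphate with 0.1% gelatin, pH 7.4, on gelatin-precoated plates. Inhibitor was added as 12 two-fold dilutions, with DMSO as control, and incubated 1.5 h. Fluorescence (ex 280/em 450 nm) was normalised to baseline and fitted to a three-state equilibrium model to give Ki.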

[2] = target: T2, Bifunctional epoxide hydrolase 2 (Homo sapiens) (UniProt P34913)
T2 sequence (whole entry): T1 sequence (P34913 whole entry)

[3] = Metabolic stability in human liver microsomes assessed as compound remaining at 1 uM preincubated for 5 mins followed by NADPH addition measured after 30 mins by LC/MS/MS analysis; format: ADME; conditions: read-out: Stability
Procedure, shortened: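 Human liver microsomes (1 mg/mL final) in 0.1 M potassium phosphate, pH 7.4, 3 mM MgCl2, 1 mM EDTA, were preincubated with inhibitor 5 min at 37 °C. Reaction was started with NADPH generating system and run 30 min at 37 °C. Quenched with one volume methanol containing 200 nM CUDA surrogate. LC/MS/MS; % remaining; triplicate average.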

[4] = target: T1, Bifunctional epoxide hydrolase 2; test: Inhibition of recombinant human soluble epoxide hydrolase using CMNPC as substrate preincubated for 5 mins followed by substrate addition measured at 5 mins post substrate addition by fluorescence assay in presence of 1 mg/mL BSA
[5] = Metabolic stability in human liver microsomes assessed as compound remaining at 1 uM after 30 mins by LC/MS/MS analysis in absence of NADPH; format: ADME; conditions: read-out: Stability
Procedure, shortened: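 Inhibitor added to human liver microsomes (1 mg/mL final) in 0.1 M potassium phosphate, pH 7.4, with 3 mM MgCl2 and 1 mM EDTA. After 5 min at 37 °C, buffer was added in place of NADPH generating system, then 30 min at 37 °C. Stopped with one volume methanol containing 200 nM CUDA surrogate. LC/MS/MS; % remaining; triplicate average.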

[6] = Solubility of the compound in sodium phosphate buffer at pH 7.4 after 24 hrs by LC/MS/MS analysis; format: physicochemical
Procedure, shortened: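 Compound suspended in 0.1 M sodium phosphate buffer, pH 7.4, containing 1% DMSO, held 24 h at 30 °C, then 1 h at rt. Centrifuged 10,000 rpm for 10 min; supernatant diluted 5-fold in methanol, 15 min at rt to precipitate salt, then re-centrifuged. Supernatant stored at -20 °C until LC/MS-MS quantitation.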

[7] = target: T1, Bifunctional epoxide hydrolase 2; test: Inhibition of recombinant human soluble epoxide hydrolase using CMNPC as substrate preincubated for 5 mins followed by substrate addition measured at 5 mins post substrate addition by fluorescence assay in presence of 0.1 mg/mL BSA

SMILES	Ki [1] [nM]	T1/2 [2] [min]	remaining at 0.5 h, 1 µM [3] [%]	IC50 [4] [nM]	remaining at 0.5 h, 1 µM [5] [%]	solubility at 24 h [6] [µM]	IC50 [7] [nM]
O=C(NCCCCCCNC(=O)NCC12CC3CC(CC(C3)C1)C2)NCC12CC3CC(CC(C3)C1)C2	3.4	10	3	0.7	102	50 (≈ 24.9 µg/mL)	
CC(NC(=O)Nc1ccc(NC(=O)NC(C)C23CC4CC(CC(C4)C2)C3)cc1)C12CC3CC(CC(C3)C1)C2 (configuration not stated)							161
O=C(NCC1CCN(C(=O)NCC23CC4CC(CC(C4)C2)C3)CC1)NCC12CC3CC(CC(C3)C1)C2							39.7
O=C(NC1CCCCC1)NC1CCCCC1 [1,3-DICYCLOHEXYLUREA]			22		100	5 (≈ 1.12 µg/mL)	
O=C(NCC12CC3CC(CC(C3)C1)C2)Nc1ccc(NC(=O)NCC23CC4CC(CC(C4)C2)C3)cc1							780
CC(NC(=O)NCCCCNC(=O)NC(C)C12CC3CC(CC(C3)C1)C2)C12CC3CC(CC(C3)C1)C2 (configuration not stated)	2.7	8	24	2.5	92	10 (≈ 4.99 µg/mL)	1.2
O=C(NCCCCCCCCNC(=O)NC1C2CC3CC(C2)CC1C3)NC1C2CC3CC(C2)CC1C3 (configuration not stated)	2.4	2.5	36	4.1	100	5 (≈ 2.49 µg/mL)	2.6
O=C(NCCCCNC(=O)NCC12CC3CC(CC(C3)C1)C2)NCC12CC3CC(CC(C3)C1)C2							26.3
CC(NC(=O)NCCCCCCCCNC(=O)NC(C)C12CC3CC(CC(C3)C1)C2)C12CC3CC(CC(C3)C1)C2 (configuration not stated)	3.1	11	11	0.8	100	10 (≈ 5.55 µg/mL)	0.5
O=C(NCCCCNC(=O)NC12CC3CC(CC(C3)C1)C2)NC12CC3CC(CC(C3)C1)C2							7.2
O=C(Nc1ccc(NC(=O)NC23CC4CC(CC(C4)C2)C3)cc1)NC12CC3CC(CC(C3)C1)C2							19.5
CCC(CNC(=O)NCCCCNC(=O)NCC(CC)C12CC3CC(CC(C3)C1)C2)C12CC3CC(CC(C3)C1)C2 (configuration not stated)							2.3
CCC(CNC(=O)NCCCCCCCCNC(=O)NCC(CC)C12CC3CC(CC(C3)C1)C2)C12CC3CC(CC(C3)C1)C2 (configuration not stated)							1440
O=C(NCCCCCCCCNC(=O)NCC12CC3CC(CC(C3)C1)C2)NCC12CC3CC(CC(C3)C1)C2							7.3
O=C(NCCCCNC(=O)NC1C2CC3CC(C2)CC1C3)NC1C2CC3CC(C2)CC1C3 (configuration not stated)							10.4
O=C(NCCNC(=O)NCC12CC3CC(CC(C3)C1)C2)NCC12CC3CC(CC(C3)C1)C2							179
O=C(NC12CC3CC(CC(C3)C1)C2)NC12CC3CC(CC(C3)C1)C2			19	1.3	93	5 (≈ 1.64 µg/mL)	1.2
O=C(NCCCCCCCCNC(=O)NC12CC3CC(CC(C3)C1)C2)NC12CC3CC(CC(C3)C1)C2							997
